Test results reported in the EternaBench riboswitch data.

System: MS2 coat protein
Assay: apparent Kd, MS2 coat protein; higher = weaker binding; RNA-MaP array; FMN 200 µM where present
Procedure, shortened: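 On Illumina sequencing-chip clusters, designs were transcribed by stalled E. coli RNA polymerase and titrated with SNAP-549-labelled MS2 coat protein (0.7 or 1.5 nM, doubling to 3 µM), without and then with constant ligand, in 100 mM Tris-HCl pH 7.5, 80 mM KCl, 4 mM MgCl2, BSA, DTT, yeast tRNA and Tween-20. Apparent Kd is the median of filtered per-cluster curve fits to green signal normalised to red-channel RNA signal and control-cluster median Fmax.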

[1] = designed as: OFF switch for flavin mononucleotide, no ligand
[2] = ligand present: flavin mononucleotide, designed as: OFF switch for flavin mononucleotide
[3] = designed as: ON switch for flavin mononucleotide, no ligand
[4] = ligand present: flavin mononucleotide, designed as: ON switch for flavin mononucleotide

Sequence	apparent Kd [1] [nM]	apparent Kd [2] [nM]	apparent Kd [3] [nM]	apparent Kd [4] [nM]
CAGUACUGAGGAUAUACAUGAGGAUCACCCAUGUGUUCCAGCUUGGAAACUAGCAAAAGUAGAAGGCAGUACUG	14.8	158		
CAGUACUGAGGAUAUACAUGAGGAUCACCCAUGUGUUCCUGCUAGGAAACUAGCAAAAGUAGAAGGCAGUACUG	25.2	532		
CAGUACUGAGGAUAUACAUGAGGAUCACCCAUGUGUUCCUGCUAGGAUAUUAGCAAAAGUAGAAGGCAGAAGGGAAUGUGCCUA	6.93	6.73		
CAGUCUACAGGAUAUACAUGAGGAUCACCCAUGUGUUUUCACUUUCAGUAGUCUAUAUGUAGAAGGGUAGACUG	24.8	90.1		
CAGUGCUGUUGAGAGGAUAUGCGGCGACGGACAUGAGGAUCACCCAUGUUAGCGACAGCGUUGCGGCAGAAGGCUCUGCCCACUG			11.2	10.4
CAGUGCUGUUGAGAGGAUAUGCGGCGACGGACAUGAGGAUCACCCAUGUUAGCGACAGCGUUGCGGCAGAAGGCUCUGCCCGCUG			21	13.7
CAUAUACAGGGAGGAUAUAACAUGAGGAUCACCCAUGUGCAAUCCUCAAUGUUAGAAGGCCCAAUAGAAUCGCAAAAGGCAUCC	8.51	4.96		
CAUCAGGUACGAGGAUAUCCGCGAUCUCUUCGAGGAGAAGGCGUACAUGAGGAUCACCCAUGUGGGCGAGACAGACGAAGUCUG	114	59.5		
CAUUUCAUGUCAGGAUAUCCGCGCAGCUUCACGCACGAUAUAAGGGAGCUUGGAGAAGGGACAUGAGGAUCACCCAUGUGCCUC	10.9	26		
CCAAACUGAGGAUAUACAUGAGGAUCACCCAUGUGCCCGCGGUCAUAUGUAGCCUAGUGUAGAAGGCAGAAAAC	75.5	25		
CCACGUCACAUUAACAUGAGGAUCACCCAUGUCUCUAGACAUGAGGAUAUGGAUCCUAAUUGGAUCCAGAAGGCAUGGACGUGG			1420	138
CCAGAGGUCACAGGAUAUGACUUGUCCAAUUAGUCAGAAGGGUGAAUCACAUUAUGUAUACAUGAGGAUCACCCAUGUCCUACG			214	1040
CCAGAUAUGUAAGGAUAUAUAGUGGAAUACACUAUAGAAGGUAUGUGAGAACAUGAGGAUCACCCAUGUCAUUGGAUAUCUGGA			37.1	39.3
CCAGCGUAUGUGAGGAUAUGCUGGUCCUUGGAUCAGCAGAAGGCACAUGAGGAUCACCCAUGUGGAAUCGUUGG	23.5	92.1		
CCAGCUCGUGUUAGGAUAUCCAAGCUGCGGCUGGUGGAGAAGGGACAUGAGGAUCACCCAUGUAAUAAAGAAAA	26.4	31.9		
CCAGGCUUCGAGAAGGACAUGAGGAUCACCCAUGUGCGUGUGAAGCAGCCGUGAGGCUGCAUCAUGUAGGAUAUCGGAGUCUGA	71.8	396		
CCAGGCUUCGAGAAGGACAUGAGGAUCACCCAUGUGCGUGUGAAGCAGCCGUGAGGCUGCAUCAUGUAGGAUAUCGGAGUCUGG	71.9	499		
CCAUACAUGAGGAUCACCCAUGACAUGAGGAUCACCCAUGUGCAGGAUAUACGUGAUAUAAUAUAGUAGAAGGGCAGACCAAAA	75.7	85.2		
CCAUCGAGUGUGAGGAUAUGCUGUUCCUUGGAGCAGCAGAAGGCACAUGAGGAUCACCCAUGUGGAUACGGUGG	34.3	251		
CCAUGGCUGUGAGGAUAUGUCUGACAAAGUCAGACAGAAGGCACAUGAGGAUCACCCAUGUGAAAACACCAACAAAAGCCAUGG	5.93	6.9		
CCAUGGUGGGCAGGAUAUCGUCCAGCUUGCGGACGAGAAGGGCCAGAACAUGAGGAUCACCCAUGUGAAAGGCGGGUUGUCCAA	21.6	103		
CCAUGUUAGCAGGAUAUGCAAUAAAUCUUUUAAGCAGAAGGGCUUACAUGAGGAUCACCCAUGUAUAAAGUCAA	19.8	45.6		
CCCAUGUUAGGAUAUAUGGAAGGGCGCACGUGCACCCUAAGGUAGAAGGGACAUGAGGAUCACCCAUGUAAUAA	152	228		
